Source: ChEMBL document CHEMBL3616459, “Antimicrobial peptides with potential for biofilm eradication: synthesis and structure activity relationship studies of battacin peptides” (J Med Chem, 2015)
Values after ≈ are worked out from the molar mass of the structure shown. Positions of bridges follow the written chain, without caps; N, C: chain ends. Non-standard residues stand in square brackets, D forms with d. Residues, ends and D or L forms follow the SMILES beside them. *: point of attachment. Myristoyl = CCCCCCCCCCCCCC(=O)*; X1 = CC(C)=CCC/C(C)=C/C(=O)*; dDab = NCC[C@@H](N)C(=O)O; X2 = CCC(C)CCC(O)CC(=O)*; Dab = NCC[C@H](N)C(=O)O

Key:
[1] = system: Staphylococcus aureus; experiment: Antimicrobial activity against Staphylococcus aureus after 24 hrs by spectrophotometry; type: functional
Summary of the method: (§1)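 Broth microdilution in Luria broth. Overnight culture from a single colony, grown at 28 °C (Ea1501, Psa) or 37 °C (E. coli, S. aureus), adjusted to OD600 0.6. Peptide dissolved in LB with 0.5% acetic acid as a dilution series; 50 μL peptide plus 50 μL culture per well, triplicates.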

[2] = system: Escherichia coli; experiment: Antimicrobial activity against Escherichia coli after 24 hrs by spectrophotometry; type: functional; summary of the method: as §1
[3] = system: Pseudomonas aeruginosa; experiment: Antimicrobial activity against Pseudomonas aeruginosa after 24 hrs by spectrophotometry; type: functional
[4] = Antimicrobial activity against Pseudomonas syringae pv. actinidiae 16027 after 24 hrs by spectrophotometry; type: functional; conditions: Pseudomonas syringae, 16027, 24 h; summary of the method: as §1
[5] = Hemolytic activity in mouse erythrocytes at 100 uM to 1 mM after 1 hr by spectrophotometry; type: ADME, cell-based, Erythrocyte; conditions: read-out: Activity
Summary of the method: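 100 μL peptide (1 μM–1 mM in Tris buffer) plus 100 μL cells, incubated 1 h at 37 °C, triplicates. After centrifugation, supernatant A540 read. Percent hemolysis calculated relative to buffer (0%) and 0.1% Triton X-100 (100%) controls.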

[6] = system: Erwinia amylovora; experiment: Antimicrobial activity against Erwinia amylovora 1501 after 24 hrs by spectrophotometry; type: functional; conditions: Erwinia amylovora, 1501, 24 h; summary of the method: as §1
[7] = system: Erwinia amylovora; experiment: Antimicrobial activity against streptomycin-resistant Erwinia amylovora after 24 hrs by spectrophotometry; type: functional
Summary of the method: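 Broth microdilution in Luria broth; overnight culture grown at 28 °C, adjusted to OD600 0.6, mixed 1:1 with a dilution series of peptide prepared in LB containing 0.5% acetic acid. Three replicates per concentration.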

Row | Compound | MIC [1] [µM] | MIC [2] [µM] | MIC [3] [µM] | MIC [4] [µM] | hemolysis at 1 h, 100 µM [5] [%] | MIC [6] [µM] | MIC [7] [µM]
1 | CCC(C)CCC(=O)N[C@H](CCN)C(=O)N[C@@H](CCN)C(=O)N[C@@H](C)C(=O)N[C@@H](CC(C)C)C(=O)N[C@H](Cc1ccccc1)C(=O)N[C@@H](CCN)C(=O)N[C@@H](CCN)C(=O)N[C@@H](CC(C)C)C(=O)O (some centres not stated) | 25 (≈ 24.4 µg/mL) | 25 (≈ 24.4 µg/mL) | 10 (≈ 9.75 µg/mL) | 25 (≈ 24.4 µg/mL) |  |  | 
2 | CCC(C)CCC(=O)N[C@H](CCN)C(=O)N[C@@H](C)C(=O)N[C@@H](CCN)C(=O)N[C@@H](CC(C)C)C(=O)N[C@H](Cc1ccccc1)C(=O)N[C@@H](CCN)C(=O)N[C@@H](CCN)C(=O)N[C@@H](CC(C)C)C(=O)O (some centres not stated) | 2.5 (≈ 2.44 µg/mL) | 25 (≈ 24.4 µg/mL) | 2.5 (≈ 2.44 µg/mL) | 2.5 (≈ 2.44 µg/mL) |  |  | 
3 | CCC(C)CCC(=O)N[C@@H](C)C(=O)N[C@@H](CCN)C(=O)N[C@@H](CCN)C(=O)N[C@@H](CC(C)C)C(=O)N[C@H](Cc1ccccc1)C(=O)N[C@@H](CCN)C(=O)N[C@@H](CCN)C(=O)N[C@@H](CC(C)C)C(=O)O (some centres not stated) | > 1000 | 500 (≈ 488 µg/mL) | 25 (≈ 24.4 µg/mL) | 100 (≈ 97.5 µg/mL) |  |  | 
4 | CC(C)CCCC(=O)N[C@H](CCN)C(=O)N[C@@H](CCN)C(=O)N[C@@H](CC(C)C)C(=O)N[C@H](Cc1ccccc1)C(=O)N[C@@H](CCN)C(N)=O | 2.5 (≈ 1.72 µg/mL) | 10 (≈ 6.9 µg/mL) | 1 (≈ 0.69 µg/mL) | 1 (≈ 0.69 µg/mL) | 1.14 |  | 
5 | CC(C)C[C@H](NC(=O)[C@H](CCN)NC(=O)[C@H](CCN)NC(=O)[C@@H](Cc1ccccc1)NC(=O)[C@H](CC(C)C)NC(=O)[C@H](CCN)NC(=O)[C@H](CCN)NC(=O)[C@H](N)CCN)C(N)=O (H-[dDab][Dab][Dab]L[dF][Dab][Dab]L-NH2) | > 1000 | 100 (≈ 89.1 µg/mL) | 2.5 (≈ 2.23 µg/mL) | 5 (≈ 4.46 µg/mL) |  |  | 
6 | CCCCCCCCCCCCCC(=O)N[C@H](CCN)C(=O)N[C@@H](CCN)C(=O)N[C@@H](CCN)C(=O)N[C@@H](CC(C)C)C(=O)N[C@H](Cc1ccccc1)C(=O)N[C@@H](CCN)C(=O)N[C@@H](CCN)C(=O)N[C@@H](CC(C)C)C(N)=O (Myristoyl-[dDab][Dab][Dab]L[dF][Dab][Dab]L-NH2) | 5 (≈ 5.51 µg/mL) | 5 (≈ 5.51 µg/mL) | 14 (≈ 15.4 µg/mL) | 14 (≈ 15.4 µg/mL) | 76.9 | 9 (≈ 9.91 µg/mL) | 14 (≈ 15.4 µg/mL)
7 | CCCCCCCCCCCCCC(=O)N[C@H](CCCCN)C(=O)N[C@@H](CCCCN)C(=O)N[C@@H](CCCCN)C(=O)N[C@@H](CC(C)C)C(=O)N[C@H](Cc1ccccc1)C(=O)N[C@@H](CCCCN)C(=O)N[C@@H](CCCCN)C(=O)N[C@@H](CC(C)C)C(N)=O (Myristoyl-[dK]KKL[dF]KKL-NH2) | 1 (≈ 1.24 µg/mL) | 12 (≈ 14.9 µg/mL) | 12 (≈ 14.9 µg/mL) | 12 (≈ 14.9 µg/mL) |  | 12 (≈ 14.9 µg/mL) | 12 (≈ 14.9 µg/mL)
8 | CC(C)=CCC/C(C)=C/C(=O)N[C@H](CCN)C(=O)N[C@@H](CCN)C(=O)N[C@@H](CCN)C(=O)N[C@@H](CC(C)C)C(=O)N[C@H](Cc1ccccc1)C(=O)N[C@@H](CCN)C(=O)N[C@@H](CCN)C(=O)N[C@@H](CC(C)C)C(N)=O (X1-[dDab][Dab][Dab]L[dF][Dab][Dab]L-NH2) | 48 (≈ 50 µg/mL) | 24 (≈ 25 µg/mL) | 48 (≈ 50 µg/mL) | 14 (≈ 14.6 µg/mL) |  | 24 (≈ 25 µg/mL) | 48 (≈ 50 µg/mL)
9 | CCC(C)CCC(O)CC(=O)N[C@H](CCN)C(=O)N[C@H]1CCNC(=O)[C@H](CC(C)C)NC(=O)[C@H](CCN)NC(=O)[C@H](CCN)NC(=O)[C@@H](Cc2ccccc2)NC(=O)[C@H](CC(C)C)NC(=O)[C@H](CCN)NC1=O (some centres not stated) (X2-[dDab][Dab][Dab]L[dF][Dab][Dab]L; lactam 2-C) | > 50 | 10 (≈ 10.3 µg/mL) | 5 (≈ 5.15 µg/mL) | 5 (≈ 5.15 µg/mL) |  | 24 (≈ 24.7 µg/mL) | 24 (≈ 24.7 µg/mL)
10 | CN[C@@H]1[C@H](O[C@H]2[C@H](O[C@H]3[C@H](O)[C@@H](O)[C@H](N=C(N)N)[C@@H](O)[C@@H]3N=C(N)N)O[C@@H](C)[C@]2(O)C=O)O[C@@H](CO)[C@H](O)[C@H]1O [STREPTOMYCIN] |  | 1 (≈ 0.582 µg/mL) |  | 1 (≈ 0.582 µg/mL) |  | 1 (≈ 0.582 µg/mL) | 500 (≈ 291 µg/mL)
11 | GENTAMICIN | 2.5 |  | < 1 |  |  |  | 
